Our source for the viability and IC50 values is ChEMBL document CHEMBL4145623, “Abietane Diterpenoids from the Roots of Clerodendrum trichotomum and Their Nitric Oxide Inhibitory Activities” (J Nat Prod, 2018).

Usually IC50 stands for the concentration that gives 50% inhibition.

Counter-ions that a name gives are not always drawn. Where only a bound is given, the exact number is not on record here.

System in the first data set: not listed separately
Description: Cytotoxicity against mouse RAW264.7 cells assessed as cell survival at 25 uM. The format is cell-based. The note with it: read-out: Survival.
For the compound `CC1=C(C)C2=CC(=O)c3c(O)c4c(c(O)c3[C@@]2(C)CC1)O[C@@H](C)C4`, the viability at 25 µM is less than 15%.

Turning to `CC1=C(C=O)CC[C@@]2(C)C1=CC(=O)c1c(O)c3c(c(O)c12)O[C@@H](C)C3`, the viability at 25 µM was less than 15%.

Regarding `CC1(C)CCC[C@@]2(C)C1=CC(=O)c1c(O)c3c(c(O)c12)O[C@@H](CO)C3`, the viability at 25 µM was less than 15%.

`CC1=C(C)[C@H](O)C[C@@]2(C)C1=CC(=O)c1c2c(O)c2oc(C)cc2c1O`: the viability at 25 µM was less than 15%.

As to `CC1=C(C)C2=CC(=O)c3c(c(O)c4oc(C)cc4c3O)[C@@]2(C)CC1`, the viability at 25 µM was less than 15%.

For `CC1=C(CO)C(=O)C[C@@]2(C)C1=CC(=O)c1c(O)c3c(c(O)c12)O[C@@H](C)C3`, the viability at 25 µM was less than 15%.

As to `CC1=C(C)[C@H](O)C[C@@]2(C)C1=CC(=O)c1c(O)c3c(c(O)c12)O[C@@H](C)C3`, the viability at 25 µM is less than 15%.

With `CC1=C(CO)CC[C@@]2(C)C1=CC(=O)c1c(O)c3c(c(O)c12)O[C@@H](C)C3`, the viability at 25 µM is less than 15%.

Consider `CC1=C(C)C2=CC(=O)C3=C(C(=O)c4oc(C)cc4C3=O)[C@@]2(C)CC1`, for which the viability at 25 µM was less than 15%.

Turning to `C[C@H]1Cc2c(O)c3c(c(O)c2O1)[C@@]1(C)CC[C@H](O)C(C)(C)[C@@H]1CC3=O`, the viability at 25 µM was less than 15%.

The subject of a further data set is RAW264.7. Description: Antiinflammatory activity against mouse RAW264.7 cells assessed as inhibition of LPS-induced NO production pretreated for 30 mins followed by LPS stimulation measured after 24 hrs by Griess reagent based assay. The format is functional, cell-based.
Settings: not given
In outline:
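Supernatant mixed 1:1 with Griess reagent for 10 min, absorbance read at 540 nm. DMSO final ≤0.1%. Aminoguanidine hydrochloride served as positive control. Run in triplicate; IC50 given as mean ± SD (n = 3).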
Background: Griess reagent forms a coloured azo dye with nitrite.
Regarding `Cc1cc2c(O)c3c(c(O)c2o1)[C@@]1(C)CCC(=O)C(C)(C)C1=C(O)C3=O`, the IC50 was more than 50 µM.

For `CC1=C(C)C2=CC(=O)[C@@]34O[C@@]3(C(=O)c3oc(C)cc3C4=O)[C@@]2(C)CC1`, the IC50 worked out at 10.6 µM.

For `C[C@@H](CO)c1cc2c(c(O)c1O)[C@@]1(C)CCCC(C)(C)[C@@H]1CC2=O`, the IC50 is more than 50 µM.

`CC1=C(C)C2=CC(=O)c3c(O)c4c(c(O)c3[C@@]2(C)CC1=O)O[C@@H](C)[C@@H]4O`: the IC50 is 38.6 µM.

Turning to `COC1=C2C(C)(C)C(=O)CC[C@]2(C)c2c(c(O)c3cc(C)oc3c2O)C1=O`, the IC50 is 31.1 µM.

In the case of `CC1=C(C)[C@@H](O)C[C@@]2(C)C1=CC(=O)c1c2c(O)c2oc(C)cc2c1O`, the IC50 was more than 50 µM.

In the case of `CC(O)Cc1cc2c(c(O)c1O)[C@@]1(C)CCCC(C)(C)[C@@H]1CC2=O` (some centres undefined), the IC50 was more than 50 µM.

As for `CC(CO)c1cc2c(c(O)c1O[C@@H]1O[C@H](CO)[C@@H](O)[C@H](O)[C@H]1O)[C@@]1(C)CC[C@H](O)C(C)(C)[C@@H]1CC2` (some centres undefined), the IC50 is more than 50 µM.

On to `COC1=C2C(C)(C)CCC[C@]2(C)c2c(O)c3c(c(O)c2C1=O)C[C@H](C)O3`, for which the IC50 was more than 50 µM.

Turning to `C[C@H]1Cc2c(O)c3c(c(O)c2O1)[C@@]1(C)CC[C@]2(C)O[C@]2(C)C1=CC3=O`, the half-maximal inhibitory concentration (IC50) is more than 50 µM.

Consider `C[C@H]1Cc2c(O)c3c(c(O)c2O1)[C@@]1(C)CCC2=C(COC2=O)C1=CC3=O`, for which the half-maximal inhibitory concentration (IC50) worked out at 28.9 µM.

Consider `COC1=C2C(C)(C)CCC[C@]2(C)c2c(O)c3c(c(O)c2C1=O)C[C@H](CO)O3`, for which the IC50 is 35.6 µM.

As for `COC1=C2C(C)(C)C(=O)CC[C@]2(C)c2c(O)c3c(c(O)c2C1=O)C[C@H](C)O3`, the 50% inhibitory concentration (IC50) is more than 50 µM.

Turning to `COC(=O)C1=C(C)C2=CC(=O)c3c(O)c4c(c(O)c3[C@@]2(C)CC1)O[C@@H](C)C4`, the IC50 was more than 50 µM.

For `C[C@H]1Cc2c(O)c3c(c(O)c2O1)[C@@]1(C)CCC(=O)C(C)(C)[C@@H]1CC3=O`, the half-inhibitory concentration (IC50) was more than 50 µM.

With `CC1=C(C)C2=CC(=O)c3c(O)c4c(c(O)c3[C@@]2(C)CC1=O)O[C@@H](C)C4`, the half-inhibitory concentration (IC50) came to 31.4 µM.

On to `CC(C)c1cc2c(c(O)c1O[C@@H]1O[C@H](CO)[C@@H](O)[C@H](O)[C@H]1O)[C@@]1(C)CCC[C@](C)(C(=O)O[C@@H]3O[C@H](CO)[C@@H](O)[C@H](O)[C@H]3O)[C@@H]1CC2`, for which the half-maximal inhibitory concentration (IC50) is more than 50 µM.

Turning to `CC1=C(C)C2=CC(=O)c3c(O)c4c(c(O)c3[C@@]2(C)CC1)O[C@@H](C)[C@@H]4O`, the IC50 was more than 50 µM.

As to `CC1=C(C)C2=CC(=O)C3=C(C(=O)[C@]4(Oc5c([C@H](C)CO)cc6c(c5O4)[C@]4(C)CCCC(C)(C)[C@H]4CC6=O)[C@@]4(O)C[C@H](C)O[C@]34O)[C@]2(C)CC1`, the IC50 turned out to be 5.6 µM.

`CC1(C)CCC[C@]2(C)c3c(O)c4c(c(O)c3C(=O)C[C@@H]12)C[C@H](CO)O4`: the IC50 is more than 50 µM.

Turning to `COC1=C2C(C)(C)CCC[C@]2(C)c2c(c(O)c3cc(CO)oc3c2O)C1=O`, the IC50 is 16.1 µM.

Consider `Cc1cc2c(O)c3c(c(O)c2o1)[C@@]1(C)CCC(=O)C(C)(C)[C@@H]1CC3=O`, for which the IC50 came to 6 µM.

In the case of `C[C@@]12C[C@@H]1CC[C@]1(C)c3c(O)c4c(c(O)c3C(=O)C[C@@H]21)C[C@H](CO)O4`, the IC50 was more than 50 µM.

`CC1=C(C)[C@@H](O)C[C@@]2(C)C1=CC(=O)c1c(O)c3c(c(O)c12)O[C@@H](C)C3`: the IC50 came out at 6.5 µM.

Turning to `C=C1C2=CC(=O)c3c(O)c4c(c(O)c3[C@@]2(C)CC[C@@]1(C)O)OC(C)C4` (some centres undefined), the IC50 was more than 50 µM.

Take `CC(C)c1cc2c(c(O)c1O[C@@H]1O[C@H](CO)[C@@H](O)[C@H](O)[C@H]1O)[C@@]1(C)CC[C@H](O[C@@H]3O[C@H](CO)[C@@H](O)[C@H](O)[C@H]3O)C(C)(C)[C@@H]1CC2`: the half-maximal inhibitory concentration (IC50) was more than 50 µM.

`C=C1C(C)=CC[C@]2(C)c3c(cc(CC(C)O)c(O[C@@H]4O[C@H](CO)[C@@H](O)[C@H](O)[C@H]4O)c3O)C(=O)C[C@@H]12` (some centres undefined): the IC50 is more than 50 µM.

Turning to `CC1=C(CO)C2=CC(=O)c3c(c(O)c4oc(C)cc4c3O)[C@@]2(C)CC1=O`, the IC50 was more than 50 µM.

Consider `CC1=C(C)C2=CC(=O)c3c(c(O)c4oc(C)cc4c3O)[C@@]2(C)CC1=O`, for which the IC50 was more than 50 µM.

For `CC(C)c1cc2c(c(O)c1O)[C@@]1(C)CCCC(C)(C)[C@@H]1[C@@H](O)C2=O` [6-ALPHA-HYDROXYDEMETHYL-CRYPTOJAPONOL], the IC50 is 9.4 µM.

Take `CC(C)c1cc2c(c(O)c1O)[C@@]1(C)CCCC(C)(C)[C@@H]1CC2=O` [DEMETHYLCRYPTOJAPONOL]: the IC50 is 15.5 µM.

Consider `N=C(N)NN` [PIMAGEDINE HYDROCHLORIDE], for which the 50% inhibitory concentration (IC50) stood at 26.2 µM.

Take `C[C@H]1Cc2c(O)c3c(c(O)c2O1)[C@@]1(C)CCC(=O)C(C)(C)C1=C(O)C3=O` [TEUVINCENONE A]: the IC50 was more than 50 µM.

For `CC1(C)CCC[C@@]2(C)C1=C(O)C(=O)c1c(O)c3c(c(O)c12)O[C@@H](CO)C3` [VILLOSIN C], the concentration for half-maximal inhibition (IC50) was found to be 15.5 µM.
